Experiments:
[1] = target: glucocorticoid receptor (GR); details: agonist; approximate; cited from earlier work
NRs for estrogen = details: cited from earlier work
[2] = test system: NRs for mineralocorticoids; details: cited from earlier work
P-gp (Abcb1a) = assay: Real-time RT-PCR of transporter mRNA in mouse tissues after exogenous hormones; assay type: in vivo; details: uterus and endocervix; Gapdh-normalized
How it was run: (§1)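 Tissues were taken from naturally cycling mice at estrus or diestrus (vaginal cytology staging) and from PMSG- or Depo-Provera-synchronized mice, 3–5 mice each. Real-time RT-PCR transporter mRNA was normalized to Gapdh by the 2−ΔCt method; Student's t-test between stages.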

P-gp (Abcb1b) = assay: as above; assay type: in vivo; details: uterus and ectocervix; Gapdh-normalized
How it was run: as §1

Bcrp (Abcg2) = assay: as above; assay type: in vivo; details: uterus; Gapdh-normalized
How it was run: as §1

Mrp4 (Abcc4) = assay: as above; assay type: in vivo; details: uterus, endocervix, and colorectum; Gapdh-normalized
How it was run: as §1

P-gp (Abcb1a/1b) protein = assay type: in vivo, mouse; details: endocervix, ectocervix, vagina
How it was run: (§2)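 Tissues came from natural estrus and diestrus mice (staged by vaginal cytology) and synchronized mice (estrus 24 h after PMSG; diestrus 7 days after first Depo-Provera), at least 3 mice each. Primary antibody dilutions: P-gp 1:15, Bcrp 1:25, Mrp4 1:15, overnight at 4 °C. Then biotinylated secondary (1:200, 30 min RT), ABC 30 min, AEC, hematoxylin. Non-immune IgG as negative control.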

Bcrp protein = assay type: in vivo, mouse; details: compared to the natural estrous stages
How it was run: as §2

Mrp4 protein = assay type: in vivo, mouse; details: endocervix, ectocervix, and vagina; vs natural estrous cycle
How it was run: as §2

Mrp4 [3] = target: T1, Mrp4 (Mus musculus, UniProt E9Q236); assay: Effect of MK571 on tissue distribution of IP-administered TFV; assay type: in vivo
T1 sequence (E9Q236 1-1325): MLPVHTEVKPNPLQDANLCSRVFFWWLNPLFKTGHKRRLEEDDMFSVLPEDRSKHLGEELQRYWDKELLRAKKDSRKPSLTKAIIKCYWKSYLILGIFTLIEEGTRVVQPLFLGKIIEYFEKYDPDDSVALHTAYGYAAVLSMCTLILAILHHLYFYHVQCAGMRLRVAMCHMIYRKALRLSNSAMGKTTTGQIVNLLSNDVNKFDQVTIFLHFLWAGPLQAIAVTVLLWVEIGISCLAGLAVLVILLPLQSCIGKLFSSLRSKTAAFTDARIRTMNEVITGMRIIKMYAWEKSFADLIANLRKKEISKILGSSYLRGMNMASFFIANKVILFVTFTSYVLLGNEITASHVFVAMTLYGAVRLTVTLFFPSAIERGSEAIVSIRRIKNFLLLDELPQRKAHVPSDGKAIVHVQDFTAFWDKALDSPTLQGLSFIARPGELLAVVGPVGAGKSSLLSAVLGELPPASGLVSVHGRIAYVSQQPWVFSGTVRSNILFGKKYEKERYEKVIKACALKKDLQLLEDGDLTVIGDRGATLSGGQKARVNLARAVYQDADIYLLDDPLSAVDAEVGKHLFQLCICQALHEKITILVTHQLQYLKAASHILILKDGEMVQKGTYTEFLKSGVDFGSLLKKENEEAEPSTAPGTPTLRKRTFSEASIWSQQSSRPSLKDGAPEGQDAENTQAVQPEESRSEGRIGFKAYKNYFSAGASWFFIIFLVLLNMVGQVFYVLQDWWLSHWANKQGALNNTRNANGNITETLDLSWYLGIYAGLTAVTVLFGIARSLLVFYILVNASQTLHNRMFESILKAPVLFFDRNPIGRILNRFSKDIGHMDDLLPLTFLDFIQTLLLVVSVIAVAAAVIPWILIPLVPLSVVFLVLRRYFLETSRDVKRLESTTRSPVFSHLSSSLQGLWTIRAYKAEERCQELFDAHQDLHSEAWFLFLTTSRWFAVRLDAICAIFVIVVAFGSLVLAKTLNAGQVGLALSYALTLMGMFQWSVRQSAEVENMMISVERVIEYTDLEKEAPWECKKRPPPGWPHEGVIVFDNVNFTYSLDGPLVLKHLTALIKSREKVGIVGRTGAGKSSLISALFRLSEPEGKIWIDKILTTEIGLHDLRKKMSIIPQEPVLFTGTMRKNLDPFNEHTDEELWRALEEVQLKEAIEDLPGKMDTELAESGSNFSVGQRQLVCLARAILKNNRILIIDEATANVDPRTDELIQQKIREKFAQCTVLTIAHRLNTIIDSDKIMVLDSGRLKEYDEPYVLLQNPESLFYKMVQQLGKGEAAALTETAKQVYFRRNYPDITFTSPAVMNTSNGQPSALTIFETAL
How it was run: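 Synchronized mice received 100 μL saline or saline containing 7.5 mg/mL MK571 IP. 15 min later they received 100 μL 3H-TFV in saline IP (0.94 × 10−5 mmol/mL, 125 μCi/mL). At 1.5 h: CVL (3 × 20 μL saline), plasma and tissues. Samples were dissolved in Solvable overnight at 50 °C, decolorized with H2O2 (50 °C, 1 h), then counted by scintillation. Two groups compared by t-test.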

Mrp4 [4] = target: T1, Mrp4; assay: Effect of MK571 on tissue distribution of vaginally administered TFV; assay type: in vivo
How it was run: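 Synchronized mice got IP saline or MK571 (100 μL, 7.5 mg/mL), then 20 μL vaginal gel 30 min later. Gel: 2.7% universal placebo (pH 4.4) with 3H-TFV plus unlabelled TFV, ±MK571. Ketamine/xylazine IP 5 min before gel. At 0.5 and 1 h: CVL (8 × 25 μL saline), plasma, tissues. Scintillation counting; total TFV from labelled:unlabelled ratio. 7–13 mice per point; ANOVA.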

[5] = In vitro release of TFV from gels, Franz cell apparatus; assay type: physicochemical
How it was run: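 Gels containing TFV, with or without MK571, were placed in the donor chamber of a Franz cell with PBS in the acceptor chamber. Acceptor TFV concentration over time gave cumulative release (30 and 60 min) and Papp. Three gels per group, mean ± SD.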

[6] = MK571 incorporated into TFV gel vs control, 0.5 h post gel
[7] = MK571 incorporated into TFV gel vs control, 1.0 h

CC(=O)O[C@]1(C(C)=O)CC[C@H]2[C@@H]3C[C@H](C)C4=CC(=O)CC[C@]4(C)[C@H]3CC[C@@]21C [MPA, medroxyprogesterone acetate]
EC50 [1]: ~10 nM
binding to nuclear receptor (NRs for estrogen): does not bind significantly
binding to nuclear receptor [2]: does not bind significantly

PMSG: exogenous hormone known to stimulate estrogen levels, used to synchronize mice into estrus
Abcb1a mRNA level compared to either stage of the natural cycle (P-gp (Abcb1a)): significantly altered
Abcb1b mRNA level compared to either stage of the natural cycle (P-gp (Abcb1b)): significantly altered
Bcrp mRNA level compared to either stage of the natural cycle (Bcrp (Abcg2)): significantly altered
Mrp4 mRNA level compared to either stage of the natural cycle (Mrp4 (Abcc4)): significantly altered
P-gp protein abundance or localization compared to natural estrous cycle (P-gp (Abcb1a/1b) protein): did not exert an obvious effect
Bcrp protein density in vaginal epithelium (Bcrp protein): appeared to decrease
epithelial and stromal abundance of Mrp4 protein (Mrp4 protein): decreased

C[C@H](Cn1cnc2c(N)ncnc21)OCP(=O)(O)O [TFV, tenofovir]
TFV distribution compared to its plasma concentration (Mrp4 [3]; after IP administration, 1.5 h): preferentially distributed into cervicovaginal tissues and fluid

CN(C)C(=O)CCSC(SCCC(=O)O)c1cccc(/C=C/c2ccc3ccc(Cl)cc3n2)c1 (stereo not drawn) [MK571]
TFV concentrations in plasma, uterus, and colorectum (Mrp4 [4]; MK571 IP solution 30 min before vaginal TFV gel vs TFV gel only): only slightly increased or remained unchanged
TFV concentration in CVL and endocervix (Mrp4 [4]; [6]): remained unchanged
TFV concentration in mouse vaginal tissue (Mrp4 [4]; [6]): significantly higher
TFV concentration in plasma, uterus, ectocervix, and colorectum (Mrp4 [4]; [6]): slightly, but not significantly, increased
TFV CVL concentration (Mrp4 [4]; [7]): significantly decreased
TFV concentration in plasma and uterus (Mrp4 [4]; [7]): remained unchanged
TFV concentration in the colorectum (Mrp4 [4]; [7]): significantly increased
decrease in TFV concentration in endocervix, ectocervix, and vagina (Mrp4 [4]; [7]): not statistically significant
TFV concentration in CVL and vagina (Mrp4 [3]; MK571 IP 15 min before IP TFV, 1.5 h post-TFV, p = 0.04): increased
TFV colorectum/plasma ratio (Mrp4 [3]; MK571 IP co-administration, IP TFV, 1.5 h, p = 0.006): significantly increased
TFV vagina/plasma ratio (Mrp4 [3]; MK571 IP co-administration, IP TFV, 1.5 h, p = 0.03): significantly increased
permeability coefficient Papp of TFV, gel with vs without MK571 ([5]; Franz cell apparatus, acceptor chamber): almost identical
impact of MK571 incorporation into the gel on in vitro release profile of TFV ([5]; vs gel containing TFV alone, Franz cell, PBS acceptor): did not have any impact

Reference: PMC5362249 (Biochemical pharmacology, 2016)
